Bioassay records as filed in PubChem BioAssay.
NLRP3 yeast inh: blocks the NALP3 inflammasome reconstituted in yeast. Yeast reconstituted NLRP3/ASC/caspase-1, beta-gal luminescence, 24 h. AID 2825. inhibition, % at 10 µM. 330,000 compounds, 0.39% hits;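 active means inhibition of 50% or more; inactive means inhibition below 50%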;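 further: plate controls were induced DMSO wells for no effect and uninduced yeast grown without galactose for full effect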
DSG3 Ab inh: human desmoglein-3 autoantibody binding inhibition | DSG3-coupled beads, scFv-anti-DSG3-GFP binding, flow cytometry; hits give low values | AID 588358 | binding (percent of control), % at 10 µM | P32926 | 310,000 compounds, 0.48% hits;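 active means binding more than 3 SD below its plate's average and above zero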;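 further: hits lower antibody fragment binding to DSG3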
Arr AP2 block: inhibitors of human beta-arrestin and AP2 interaction | FITC-arrestin peptide / GST-AP2 beads, flow cytometry; AP2 beta2 appendage carries R879A mutation | inhibition, % at 10 µM | 340,000 compounds, 0.31% hits | AID 504490;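 active means inhibition above a set limit, near 3 SD of compounds lacking own fluorescence, cut at about 54% in these data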;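 further: plate controls were DMSO wells for no effect and 5 µM unlabelled arrestin peptide for full effect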
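System: GST-AP2 R879A glutathione beads | Also added: FITC-arrestin peptide, 50 nM | Times: 12 min plus 1 h, RT | Signal: Bead flow cytometry, FITC channel | Buffer or medium: PBS with 0.05% Tween 20 and 0.1% BSA | Read-out basis: Percent drop in bead-associated FITC signal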
ALR H2O2 inh: inhibitors of human sulfhydryl oxidase ALR; purified ALR, DTT oxidation, H2O2 HRP-luminol luminescence; P55789; inhibition, % (concentration not given with the values); 290,000 compounds, 3.8% hits;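 active means mean replicate inhibition above about 79%, with every replicate also reaching it, limit read from the data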
Target sequence (P55789 whole entry, looked up): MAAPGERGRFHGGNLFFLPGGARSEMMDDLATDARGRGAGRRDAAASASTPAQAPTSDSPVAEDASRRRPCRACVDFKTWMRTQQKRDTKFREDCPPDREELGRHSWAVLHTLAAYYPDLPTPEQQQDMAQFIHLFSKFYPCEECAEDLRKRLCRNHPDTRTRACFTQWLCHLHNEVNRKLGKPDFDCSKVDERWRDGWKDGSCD
PolyA inhibitor: blocks polyadenylation in yeast reporter cells; S. cerevisiae SKY197-pL101 polyadenylation reporter, beta-gal luminescence; efflux-impaired pdr1/pdr3 knockout yeast; score 100 = 6 SD above DMSO; activity score, % at 12 µM; 300,000 compounds, 0.02% hits; AID 1875;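 active means lowest replicate activity score at least 50, where 100 means six control SD above control mean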;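 further: yeast exposed to compound for 9 h at 30 °C; higher score means more reporter readthrough which indicates perturbed polyadenylation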
NALP1 yeast inh: NALP1 inhibition; S. cerevisiae NALP1/ASC/caspase-1 growth, X-gal OD620, 72 h; inhibition, % at 10 µM; 280,000 compounds, 0.61% hits; in the data active means inhibition mostly above about 24%, no sharp cut-off; inactive means mostly below about 32%
* marks the source's active call; other numbers are inactive results; ? = inconclusive; . = no result shown. Most compounds without a hit are left out; they make up all but 4.6% or so of the library.

SMILES | NLRP3 yeast inh | DSG3 Ab inh | Arr AP2 block | ALR H2O2 inh | PolyA inhibitor | NALP1 yeast inh
O=C(/C=C/Nc1ccc(Oc2ccccc2)cc1)c1ccco1 | 37 | 14* | 7 | 2 | -4 | -11
O=C(c1ccco1)N1CCN(Cc2ccccc2Br)CC1 | 17 | 72* | 20 | 1 | 15 | 11
COc1ccc(S(=O)(=O)N2CCOCC2)cc1NC(=O)c1ccc(S(=O)(=O)N(C)c2ccccc2OC)cc1 | . | 96 | -3 | . | . | .
COc1ccc2[nH]c3c(c2c1)CCN1C(=O)C(CC(=O)NCc2cccc(C(F)(F)F)c2)C[C@H](C(=O)N2CCCCC2)[C@@]31C (some centres not stated) | . | 79* | -9 | . | . | .
O=C(CCl)NCc1cc(-c2ccc(Cl)cc2)no1 | -27 | 98 | 2 | 97* | 18 | -14
O=C(Cc1cccs1)Nc1ccc(NC(=O)c2ccco2)cc1 | 2 | -21* | -9 | -22 | 14 | 4
C#CCOc1ccccc1CNc1ccccc1 | -28 | 104 | -2 | 98* | -10 | 18
O=c1c(-c2ccc(O)cc2O)coc2cc(O)cc(O)c12 | 26 | 110 | 2 | 81* | -11 | 3
Cc1ccc(C(=O)NC(=C(Cl)Cl)S(=O)(=O)c2ccc(C)cc2)cc1 | 31 | 101 | 7 | 99* | -24 | 30
CCOC(=O)C1=C(COC(=O)/C=C/c2ccc(OC)cc2OC)NC(=O)NC1C (configuration not stated) | 8 | 118 | 13 | -32 | -8 | .
CCOC(=O)CSc1nc2cc(C(=O)N3CCC(C(N)=O)CC3)ccc2c(=O)n1C1CCCCC1 | -4 | 104 | 18 | 97* | -1 | 7
Cc1nc(C(=O)NNC(=O)c2c(-c3c(Cl)cccc3Cl)noc2C)cs1 | 8 | 117 | -1 | -4 | 4 | .
CC(NC(=O)CNC(=O)c1ccccc1F)c1ccc(-n2ccnc2)cc1 (configuration not stated) | 3 | 95 | 15 | -1 | . | .
Cc1ccc(NC(=O)c2sc(N)nc2-c2ccc([N+](=O)[O-])cc2)cc1C | 5 | 63* | 4 | 0 | -11 | 25
COC(=O)[C@H](Cc1ccccc1)NC(=O)N1CCN(c2ccc(F)cc2)CC1 | 13 | 88 | 5 | 98* | -11 | .
COc1ccc(OC[C@@H](O)CNC(=O)c2cccc3c2C(=O)c2ccc(-c4ccc(F)cc4OCc4ccccc4)cc2S3(=O)=O)cc1 | 4 | 60* | 1 | 0 | . | .
CCOC(=O)CSc1nc(C(C)C)nc2ccccc12 | 20 | . | 24 | -4 | -22 | 25
O=C(NNc1cc(Br)c(O)c(Br)c1)c1ccccc1 | 18 | 85 | 12 | 99* | 17 | 25
CCc1ccc(CN2CCC(C(=O)Nc3ccc(Oc4ccccc4)nc3)CC2)o1 | 9 | . | 5 | -3 | 2 | -6
C/C(=N\NC(=O)c1ccc(NS(=O)(=O)c2cccs2)cc1)c1ccc(O)cc1O | 8 | 107 | 17 | 99* | 9 | 11
Cc1cc(C)c(CC(=O)c2ccccc2)c(C)c1 | . | 121 | -3 | . | . | .
c1ccc(Cn2nnc(CNc3ccccc3)c2-c2c(CNc3ccccc3)nnn2Cc2ccccc2)cc1 | 17 | 103 | -5 | 18 | 6 | .
O=C(CSCC(=O)Nc1nccs1)Nc1ccccc1 | 5 | 103 | -2 | 99* | -4 | 27
CC(C)c1nc(SCC(=O)c2ccc(F)cc2)c2ccccc2n1 | 19 | 88 | 13 | 99* | -44 | 4
CCCn1c(=O)n(C)c(=O)c2c(SCC(=O)Nc3cc(C)on3)nc(C(C)(C)C)nc21 | 18 | 100 | 21 | -7 | . | .
SMILES | NLRP3 yeast inh | DSG3 Ab inh | Arr AP2 block | ALR H2O2 inh | PolyA inhibitor | NALP1 yeast inh
CN(C)c1ccc(C2N(c3ccc(F)cc3)C(=O)C3CCCN32)cc1 (configuration not stated) | 8 | 117 | 24 | 97* | -24 | -3
COc1cccc(-c2nc(CS(=O)CC(=O)NCc3ccccc3Cl)c(C)o2)c1 (configuration not stated) | -4 | 110 | 2 | 99* | 1 | -37
O=C(CNC(=O)c1ccccc1F)N/N=C\C=C\c1ccccc1 | 8 | 98 | -11 | 4 | 5 | 6
N#CC(=C1C=CC(=NO)C(Cl)=C1)c1ccc(Cl)cc1 | . | 93 | -12 | . | . | .
Cc1ccc(-c2cc(C(=O)Nc3ccc(S(=O)(=O)Nc4nc(C)cc(C)n4)cc3)c3ccccc3n2)cc1 | 5 | 103 | 12 | -1 | -7 | 24
Cc1cc2cc(CCNC(=O)CCc3ccccc3)c(=O)[nH]c2cc1C | 8 | 101 | -4 | -2 | -11 | 20
C=CCn1c(C)cc(C(=O)CSc2nnc3n(CCC)c(=O)c4ccccc4n23)c1C | . | 97 | 1 | . | . | .
O=C(Nc1ccc2oc(=O)ccc2c1)c1ccco1 | 3 | 97 | 26 | -2 | 9 | 7
CCCCc1ccc(NC(=S)N2CCCC2)cc1 | 44 | 120 | -1 | 1 | . | 3
Cc1ccc2c(c1)-n1c(nc3ccccc3c1=O)C(Cc1ccccc1)NC2=O (configuration not stated) | 11 | . | . | -1 | . | .
Nc1c(-c2cccs2)cnn1-c1nc(-c2ccc(F)cc2)cs1 | 0 | -16* | 5 | 6 | -5 | 23
O=C(c1ccc2c(c1)OCO2)N1CCN(c2ccc(Cl)cc2)CC1 | -10 | 103 | 1 | 52 | 7 | 22
CCN(CC)C(=O)c1csc(Nc2ccc(C)cc2)n1 | -3 | 97 | 0 | 87* | . | -7
C=C(C)CN=c1scc(C)n1/N=C/c1ccco1 | 19 | 105 | 2 | 99* | -2 | -1
CN(C)S(=O)(=O)c1cccc(NC(=S)NNC(=O)c2cc3ccccc3cc2O)c1 | -2 | 99 | -2 | 45 | . | .
COc1ccc(Cn2nnc3c(=O)[nH]c(C(=O)NCCc4ccc(F)cc4)nc32)cc1OC | 8 | 107 | -6 | 94* | 14 | 28
Cc1ccc(NC(=O)CSc2nnc(C)c(=O)n2N)cc1Cl | 8 | . | 16 | 48 | -10 | 0
CC(=O)c1ccc(NC(=O)Nc2sc(NS(=O)(=O)c3ccccc3)nc2C)cc1 | -1 | 99 | 5 | 6 | 2 | -4
COc1cc(-c2nc3cccc(C)n3c2NCC2CCCO2)ccc1O (configuration not stated) | -15 | . | 4 | 99* | -11 | -6
Cc1cc(Nc2ccc(O)cc2)ccc1N | 22 | . | . | ? | . | .
CCCOc1ccc(CNC(=O)CCC(=O)n2ncc3cc(C)ccc32)cc1 | 32 | 97 | 6 | 4 | -12 | 5
Cc1ccc(NC2=C(Cl)C(=O)OC2OC(=O)c2ccc(C)cc2)cc1 (configuration not stated) | 19 | 100 | 10 | 9 | 1 | -2
O=C(/C=C/c1ccc(O)c(O)c1)OC1C(O)CC(OC(=O)/C=C/c2ccc(O)c(O)c2)(C(=O)O)CC1O (configuration not stated) | . | 93 | 8 | 99* | 3 | 3
Cc1ccc(-c2nc3ncccn3c2Nc2ccccc2C)o1 | 17 | 107 | -8 | 98* | -7 | -1
CN(C)CCCNS(=O)(=O)c1cc(Cl)ccc1Cl | -7 | 101 | 4 | -4 | -1 | -4
Cc1ccc(-c2nc(CS(=O)CC(=O)NCCN3CCOCC3)c(C)o2)cc1 (configuration not stated) | 3 | 103 | 2 | 99* | 13 | -11
CCN1CCN(c2nc3c(c(=O)[nH]c(=O)n3C)n2CCSc2nc3ccccc3s2)CC1 | 16 | 90 | -3 | . | 15 | 17
O=C(c1cc2cc(Cl)ccc2o1)N1CCCC1 | 49 | 97 | 43 | -10 | 6 | 35*
